Source: ChEMBL document CHEMBL1148372 (J Med Chem, 2004)
Several values for one entry are separate records, joined by “and”; a condition that tells them apart may be missing. Identical values can stand only once.

Columns and labels:
D(2) dopamine receptor [1] = biological target: T1, D(2) dopamine receptor (Homo sapiens, UniProt P14416); assay: In vitro binding affinity tested on human Dopamine receptor D2 using [3H]spiperon as a radioligand
D(2) dopamine receptor [2] = biological target: T1, D(2) dopamine receptor; assay: In vitro binding affinity tested on human Dopamine receptor D2 (short) using [3H]spiperone as a radioligand
D(2) dopamine receptor [3] = biological target: T1, D(2) dopamine receptor; assay: In vitro effective concentration tested on HEK293 cells co-transfected with human Dopamine receptor D2 using FLIPR assay; Not an agonist up to 10 uM; type: functional, cell-based
D(2) dopamine receptor [4] = biological target: T2, D(2) dopamine receptor (Rattus norvegicus, UniProt P61169); assay: In vitro effective concentration tested on HEK293 cells co-transfected with rat Dopamine receptor D2 using FLIPR assay; Not an agonist up to 10 uM; type: functional, cell-based
T2 sequence (P61169 whole entry): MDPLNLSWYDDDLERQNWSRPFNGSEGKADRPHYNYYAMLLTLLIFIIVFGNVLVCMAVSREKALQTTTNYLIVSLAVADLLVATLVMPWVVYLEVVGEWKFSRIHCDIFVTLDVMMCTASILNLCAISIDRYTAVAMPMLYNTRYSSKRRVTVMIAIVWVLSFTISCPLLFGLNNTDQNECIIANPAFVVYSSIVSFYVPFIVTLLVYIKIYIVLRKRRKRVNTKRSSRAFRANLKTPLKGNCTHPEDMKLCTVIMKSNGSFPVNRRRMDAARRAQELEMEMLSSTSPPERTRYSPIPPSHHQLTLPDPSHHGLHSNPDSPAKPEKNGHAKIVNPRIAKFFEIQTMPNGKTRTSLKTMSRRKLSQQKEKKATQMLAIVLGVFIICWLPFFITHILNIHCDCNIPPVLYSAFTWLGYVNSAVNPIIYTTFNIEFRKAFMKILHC

Rattus norvegicus [5] = assay: In vivo maximal effective dose tested in rats for erection 60 min after subcutaneous administration; type: functional
Procedure, shortened: (§1)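 Conscious male Wistar rats, adapted 60 min to a dim red-lit room, tested between 9:00 a.m. and 3:00 p.m. Dosed subcutaneously, then caged singly and observed directly for 60 min. Percent incidence is the share of animals with one or more erections; 8–30 animals per group. Maximally effective dose is the dose giving peak incidence, with significance versus control.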

D(4) dopamine receptor [6] = biological target: T3, D(4) dopamine receptor (Rattus norvegicus, UniProt P30729); assay: In vitro effective concentration tested on HEK293 cells co-transfected with rat Dopamine receptor D4 using FLIPR assay; type: cell-based
T3 sequence (P30729 whole entry): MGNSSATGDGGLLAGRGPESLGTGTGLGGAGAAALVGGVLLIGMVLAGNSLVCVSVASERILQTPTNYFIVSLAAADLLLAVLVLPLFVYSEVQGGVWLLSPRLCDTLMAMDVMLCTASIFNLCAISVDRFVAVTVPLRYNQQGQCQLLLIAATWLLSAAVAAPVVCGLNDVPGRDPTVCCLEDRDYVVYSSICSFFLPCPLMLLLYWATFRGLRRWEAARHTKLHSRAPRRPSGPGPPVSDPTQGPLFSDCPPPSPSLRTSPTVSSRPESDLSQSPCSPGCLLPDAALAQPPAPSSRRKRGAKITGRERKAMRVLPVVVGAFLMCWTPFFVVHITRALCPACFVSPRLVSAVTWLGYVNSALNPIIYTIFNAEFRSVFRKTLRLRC

[7] = biological target: T4, 5-hydroxytryptamine receptor 1A (Homo sapiens, UniProt P08908); assay: In vitro binding affinity tested on human 5-hydroxytryptamine 1A receptor
T4 sequence (P08908 whole entry): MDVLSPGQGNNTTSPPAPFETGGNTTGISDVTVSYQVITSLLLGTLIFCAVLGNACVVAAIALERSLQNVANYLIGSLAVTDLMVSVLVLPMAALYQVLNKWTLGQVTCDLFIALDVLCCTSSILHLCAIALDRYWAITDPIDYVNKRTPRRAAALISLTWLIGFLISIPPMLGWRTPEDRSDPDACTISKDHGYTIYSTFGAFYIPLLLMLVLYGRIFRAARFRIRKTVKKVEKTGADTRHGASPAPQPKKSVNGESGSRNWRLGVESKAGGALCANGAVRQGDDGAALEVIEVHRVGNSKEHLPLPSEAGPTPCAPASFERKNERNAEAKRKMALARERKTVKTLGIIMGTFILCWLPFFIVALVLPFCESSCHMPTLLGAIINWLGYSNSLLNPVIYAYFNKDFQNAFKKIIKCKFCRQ

D(2) dopamine receptor [8] = biological target: T1, D(2) dopamine receptor; assay: In vitro binding affinity tested on human Dopamine receptor D2 (long) using [3H]spiperon as a radioligand
[9] = biological target: T5, D(4) dopamine receptor (Homo sapiens) (UniProt P21917); assay: In vitro efficacy tested on human Dopamine receptor D4.4 were co-expressed with GRqo5 in HEK293 cells using FLIPR assay (Efficacy relative to 10 uM dopamine); type: cell-based
T5 sequence (whole entry): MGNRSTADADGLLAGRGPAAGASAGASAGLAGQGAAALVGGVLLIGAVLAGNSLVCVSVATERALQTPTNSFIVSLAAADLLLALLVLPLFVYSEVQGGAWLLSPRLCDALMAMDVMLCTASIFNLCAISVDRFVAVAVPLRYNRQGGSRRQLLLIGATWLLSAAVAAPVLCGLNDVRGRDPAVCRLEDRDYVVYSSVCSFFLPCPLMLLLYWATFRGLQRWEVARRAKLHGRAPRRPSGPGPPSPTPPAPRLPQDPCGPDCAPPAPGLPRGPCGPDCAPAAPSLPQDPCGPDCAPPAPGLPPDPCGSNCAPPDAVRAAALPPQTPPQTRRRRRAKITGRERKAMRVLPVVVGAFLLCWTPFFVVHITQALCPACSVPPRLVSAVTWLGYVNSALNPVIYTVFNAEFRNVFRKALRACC
Procedure, shortened: (§2)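 HEK293 cells coexpressing human D4.4 receptor and Gαqo5, plated at 20 000 cells/well and grown 2 days. Loaded 1 h at 23 °C with 4 µM Fluo-4 plus 0.04% Pluronic F-127 in DPBS, washed four times. Compound added, fluorescence read over 3 min.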

Rattus norvegicus [10] = assay: In vivo maximal penile erection in rats 60 min after subcutaneous administration; type: functional; procedure, shortened: as §1
D(4) dopamine receptor [11] = biological target: T6, D(4) dopamine receptor (Homo sapiens, UniProt P21917); assay: In vitro EC50 tested on HEK293 cells co-transfected with human Dopamine receptor D4.4 using FLIPR assay; type: cell-based; procedure, shortened: as §2
T6 sequence (P21917 whole entry): T5 sequence (whole entry)

[12] = Binding affinity tested against D4.2 receptor in Chinese hamster ovary cell line (CHO cells) using [3H]spiperone as a radioligand; type: cell-based, Cricetulus griseus
D(2) dopamine receptor [13] = biological target: T2, D(2) dopamine receptor; assay: In vitro effective concentration tested on HEK293 cells co-transfected with rat Dopamine receptor D2 using FLIPR assay; type: cell-based
[14] = biological target: Kappa-type opioid receptor (Homo sapiens, UniProt P41145); assay: Binding affinity towards human Opioid receptor kappa 1
Kappa-type opioid receptor, sequence (P41145 whole entry): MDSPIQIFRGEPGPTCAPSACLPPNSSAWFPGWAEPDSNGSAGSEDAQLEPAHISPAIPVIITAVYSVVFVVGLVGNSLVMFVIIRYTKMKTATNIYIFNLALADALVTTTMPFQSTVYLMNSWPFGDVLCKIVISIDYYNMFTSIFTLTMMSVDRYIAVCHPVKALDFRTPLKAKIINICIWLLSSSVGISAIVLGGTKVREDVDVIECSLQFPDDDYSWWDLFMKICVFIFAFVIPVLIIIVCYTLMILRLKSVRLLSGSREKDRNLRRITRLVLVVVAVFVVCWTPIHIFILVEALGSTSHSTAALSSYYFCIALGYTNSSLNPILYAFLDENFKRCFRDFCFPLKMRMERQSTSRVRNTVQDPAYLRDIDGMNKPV

D(2) dopamine receptor [15] = biological target: T1, D(2) dopamine receptor; assay: Binding affinity towards human Dopamine receptor D2
D(3) dopamine receptor = D(3) dopamine receptor (Homo sapiens, UniProt P35462); assay: Binding affinity towards human Dopamine receptor D3
D(3) dopamine receptor, sequence (P35462 whole entry): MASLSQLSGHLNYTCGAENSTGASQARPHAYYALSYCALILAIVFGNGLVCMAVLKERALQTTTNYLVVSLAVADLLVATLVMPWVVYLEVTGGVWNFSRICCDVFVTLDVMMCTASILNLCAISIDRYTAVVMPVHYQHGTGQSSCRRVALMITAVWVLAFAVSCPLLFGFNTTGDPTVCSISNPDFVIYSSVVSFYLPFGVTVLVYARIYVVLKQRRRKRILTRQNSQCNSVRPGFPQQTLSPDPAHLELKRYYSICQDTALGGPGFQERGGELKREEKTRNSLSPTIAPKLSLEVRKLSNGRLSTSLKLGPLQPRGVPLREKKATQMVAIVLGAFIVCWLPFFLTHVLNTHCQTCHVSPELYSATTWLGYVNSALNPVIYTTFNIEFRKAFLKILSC

[16] = biological target: D(2) dopamine receptor (Rattus norvegicus) (UniProt P61169); assay: In vitro efficacy tested on rat Dopamine receptor D2 were co-expressed with GRqo5 in HEK293 cells using FLIPR assay (Efficacy relative to 10 uM dopamine); type: cell-based
D(2) dopamine receptor (Rattus norvegicus), sequence (P61169 whole entry): as the sequence (P61169 whole entry) above

D(4) dopamine receptor [17] = biological target: T6, D(4) dopamine receptor; assay: Binding affinity towards human D4.4 receptor
Procedure, shortened: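 Membranes from HEK-293 cells transfected with human D4.4 receptor, stored at -80 °C. Filtration through glass microfiber filters, three cold Tris washes, scintillation counting; Ki derived.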

[18] = biological target: T7, Adrenergic receptor alpha-2 (Homo sapiens, UniProt P08913+P18825+P18089); assay: Binding affinity towards human alpha-2 adrenergic receptor; type: protein assay
T7 sequence (P08913 whole entry): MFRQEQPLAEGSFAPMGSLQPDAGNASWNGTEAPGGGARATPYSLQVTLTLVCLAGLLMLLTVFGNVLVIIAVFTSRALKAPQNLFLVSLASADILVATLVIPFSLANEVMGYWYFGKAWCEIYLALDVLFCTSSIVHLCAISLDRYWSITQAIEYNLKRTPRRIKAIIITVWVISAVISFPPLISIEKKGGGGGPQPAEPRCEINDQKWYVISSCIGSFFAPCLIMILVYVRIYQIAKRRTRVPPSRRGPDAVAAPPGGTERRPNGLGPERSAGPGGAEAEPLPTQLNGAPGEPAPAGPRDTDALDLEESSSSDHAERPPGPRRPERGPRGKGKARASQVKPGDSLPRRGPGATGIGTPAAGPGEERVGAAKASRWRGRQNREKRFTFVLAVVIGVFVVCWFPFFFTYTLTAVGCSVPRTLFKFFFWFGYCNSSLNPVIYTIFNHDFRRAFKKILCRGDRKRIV
T7 sequence (P18825 whole entry): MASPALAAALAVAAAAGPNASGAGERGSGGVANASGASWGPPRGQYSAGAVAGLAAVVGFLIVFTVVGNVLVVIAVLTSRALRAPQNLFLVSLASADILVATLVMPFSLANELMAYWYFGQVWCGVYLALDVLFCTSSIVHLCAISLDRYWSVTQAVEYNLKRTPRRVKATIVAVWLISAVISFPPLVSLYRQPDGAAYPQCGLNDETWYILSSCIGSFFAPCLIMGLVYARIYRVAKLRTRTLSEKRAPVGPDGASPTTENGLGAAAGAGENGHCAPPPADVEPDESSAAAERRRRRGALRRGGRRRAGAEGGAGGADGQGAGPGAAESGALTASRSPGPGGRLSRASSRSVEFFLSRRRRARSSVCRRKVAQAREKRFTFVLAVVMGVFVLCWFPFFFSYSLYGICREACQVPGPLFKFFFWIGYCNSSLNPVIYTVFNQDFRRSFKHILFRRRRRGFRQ
T7 sequence (P18089 whole entry): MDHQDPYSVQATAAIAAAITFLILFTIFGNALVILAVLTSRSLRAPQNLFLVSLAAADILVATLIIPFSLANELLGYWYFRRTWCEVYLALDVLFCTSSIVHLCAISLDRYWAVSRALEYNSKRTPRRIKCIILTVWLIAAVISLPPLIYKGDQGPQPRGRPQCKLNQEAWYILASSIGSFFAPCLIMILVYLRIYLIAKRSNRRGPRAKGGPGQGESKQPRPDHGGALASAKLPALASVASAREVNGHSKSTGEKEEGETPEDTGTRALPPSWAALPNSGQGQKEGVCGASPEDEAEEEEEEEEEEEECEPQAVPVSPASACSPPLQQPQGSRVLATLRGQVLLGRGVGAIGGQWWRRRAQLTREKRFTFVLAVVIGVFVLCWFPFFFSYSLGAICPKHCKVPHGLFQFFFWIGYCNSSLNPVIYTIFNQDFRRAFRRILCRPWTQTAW

[19] = biological target: T4, 5-hydroxytryptamine receptor 1A; assay: Binding affinity towards human 5-hydroxytryptamine 1A receptor
D(4) dopamine receptor [20] = biological target: T6, D(4) dopamine receptor; assay: In vitro effective concentration tested on HEK293 cells co-transfected with human Dopamine receptor D4 using FLIPR assay; Not an agonist up to 10 uM; type: functional, cell-based
Procedure, shortened: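 Human D4.4 receptor co-expressed with Gαqo5 in HEK293 cells, plated at 20 000 cells/well and grown 2 days. Loaded with 4 µM Fluo-4 and 0.04% Pluronic F-127 in DPBS with glucose and pyruvate for 1 h at 23 °C, then washed. Compound added and fluorescence read over 3 min on FLIPR. […] EC50 is the concentration giving half-maximal response.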

[21] = biological target: D(2) dopamine receptor (Rattus norvegicus) (UniProt P61169); assay: In vitro efficacy tested on ferret Dopamine receptor D2 were co-expressed with GRqo5 in HEK293 cells using FLIPR assay (Efficacy relative to 10 uM dopamine); type: functional, cell-based
Procedure, shortened: (§3)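 HEK cells co-transfected with the target receptor plus Gαqo5. […] Compounds were tested up to 10 µM. Untransfected cells served as a control.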

[22] = biological target: D(2) dopamine receptor (Rattus norvegicus) (UniProt P61169); assay: In vitro efficacy tested on rat Dopamine receptor D2 were coexpressed with GRqo5 in HEK293 cells using FLIPR assay (Efficacy relative to 10 uM dopamine); type: functional, cell-based; procedure, shortened: as §3
D(4) dopamine receptor [23] = biological target: T3, D(4) dopamine receptor; assay: In vitro effective concentration tested on HEK293 cells co-transfected with rat Dopamine receptor D4 using FLIPR assay; Not an agonist up to 10 uM; type: functional, cell-based; procedure, shortened: as §3
D(2) dopamine receptor [24] = biological target: T1, D(2) dopamine receptor; assay: In vitro efficacy tested on human Dopamine receptor D2 were co-expressed with GRqo5 in HEK293 cells using FLIPR assay (Efficacy relative to 10 uM dopamine); type: functional, cell-based

T1 sequence (P14416 whole entry): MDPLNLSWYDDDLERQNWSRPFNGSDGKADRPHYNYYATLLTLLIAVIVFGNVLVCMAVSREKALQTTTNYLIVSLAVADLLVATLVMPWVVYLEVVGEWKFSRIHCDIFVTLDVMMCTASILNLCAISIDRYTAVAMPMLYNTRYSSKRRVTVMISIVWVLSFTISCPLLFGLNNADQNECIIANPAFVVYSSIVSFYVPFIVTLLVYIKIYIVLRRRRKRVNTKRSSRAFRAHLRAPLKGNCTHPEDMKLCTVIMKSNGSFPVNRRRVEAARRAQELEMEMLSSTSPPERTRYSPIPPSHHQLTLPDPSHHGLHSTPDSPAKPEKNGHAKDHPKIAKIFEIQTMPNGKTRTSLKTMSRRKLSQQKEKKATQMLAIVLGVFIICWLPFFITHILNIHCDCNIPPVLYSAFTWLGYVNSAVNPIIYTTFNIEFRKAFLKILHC

In the case of c1ccc(N2CCN(Cc3nc4ccccc4[nH]3)CC2)nc1 [ABT-724], the Ki (D(2) dopamine receptor [1]) is reported as 0.16 µM, the Ki (D(2) dopamine receptor [2]) is reported as 51 µM and the EC50 (D(2) dopamine receptor [3]) is reported as “Not Active”. For the same compound, the EC50 (D(2) dopamine receptor [4]) was “Not Active”, the Effective dose (Rattus norvegicus [5]) was 0.03 µM/kg and the EC50 (D(4) dopamine receptor [6]) was 0.0143 µM. The Ki [7] was > 10 µM and 2780 µM, the Ki (D(2) dopamine receptor [8]) was 15 µM and the Efficacy [9] was 61%. It also gave an Activity (Rattus norvegicus [10]) of 77%.

Work on c1ccc(N2CCN(Cc3nc4ccccc4[nH]3)CC2)cc1 yielded an EC50 (D(4) dopamine receptor [11]) of 0.0306 µM, an Effective dose (Rattus norvegicus [5]) of 0.03 µM/kg and an Efficacy [9] of 33%. For the same compound, the Ki [12] was 0.033 µM and the Activity (Rattus norvegicus [10]) was 75%.

Fc1ccc2[nH]c(CN3CCN(c4ccccn4)CC3)cc2c1 gave an EC50 (D(2) dopamine receptor [13]) of 0.055 µM, a Ki [14] of 0.3 µM and a Ki (D(2) dopamine receptor [15]) of 0.12 µM. For the same compound, the EC50 (D(2) dopamine receptor [3]) was “Not Active”, the Ki (D(3) dopamine receptor) was 0.56 µM and the Effective dose (Rattus norvegicus [5]) was 1 µM/kg. For the same compound, the Efficacy [16] was 89%, the EC50 (D(4) dopamine receptor [6]) was 0.036 µM and the Ki (D(4) dopamine receptor [17]) was 0.0036 µM. The Ki [18] was 0.4 µM, the Ki [19] was 0.2 µM and the Activity (Rattus norvegicus [10]) was 83%.

For CN[C@@H]1Cc2cccc3[nH]c(=O)n(c23)C1 [SUMANIROLE], the EC50 (D(4) dopamine receptor [20]) was “Not Active”, the Efficacy [21] was 90% and the Efficacy [22] was 103%. The EC50 (D(4) dopamine receptor [23]) was “Not Active” and the Efficacy (D(2) dopamine receptor [24]) was 93%.
